Compound activity (PubChem BioAssay)
Most compounds without a hit are left out; they make up all but 6.4% or so of the library.
EphB4 ephrin blk: blocks human EphB4 binding to ephrin-B2 | P54760 | EphB4 LBD / TNYL-RAW-Alexa532 peptide, fluorescence polarization | inhibition, % at 7 µM | hit rate 0.15% among 97,000 | AID 720;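 active = inhibition above the screen-wide mean inhibition plus 3 SD, cut at about 15% in these data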;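 note: 0% = DMSO wells and 100% = excess unlabeled TNYL-RAW peptide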
Plk1 PBD FP: blocks phosphopeptide binding to human Plk1 polo box domain. inhibition, %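 (tested at about 20 µM)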. hit rate 0.13% among 97,000. P53350. AID 693. Plk1 PBD phosphopeptide binding, fluorescence polarization; in the data active = inhibition above about 34%, passing the limit was not always enough
Target sequence (P53350 whole entry, looked up, the tested form may be a part): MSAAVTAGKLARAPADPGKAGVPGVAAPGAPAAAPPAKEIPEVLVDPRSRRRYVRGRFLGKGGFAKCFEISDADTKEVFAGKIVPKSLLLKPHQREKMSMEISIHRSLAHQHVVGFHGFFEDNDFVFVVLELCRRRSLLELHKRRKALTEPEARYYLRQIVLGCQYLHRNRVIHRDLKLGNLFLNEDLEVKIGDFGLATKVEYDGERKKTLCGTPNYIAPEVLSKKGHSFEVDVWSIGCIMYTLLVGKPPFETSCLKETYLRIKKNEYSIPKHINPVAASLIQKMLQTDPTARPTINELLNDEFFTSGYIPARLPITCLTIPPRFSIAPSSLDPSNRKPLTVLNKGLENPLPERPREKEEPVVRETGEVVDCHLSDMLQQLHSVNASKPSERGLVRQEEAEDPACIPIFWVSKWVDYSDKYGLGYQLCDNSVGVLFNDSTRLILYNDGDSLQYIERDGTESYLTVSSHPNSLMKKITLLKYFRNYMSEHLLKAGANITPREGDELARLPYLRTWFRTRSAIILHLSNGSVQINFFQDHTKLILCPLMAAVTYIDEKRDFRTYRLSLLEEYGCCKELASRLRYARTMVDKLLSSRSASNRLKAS
PLK1 inh: PLK1 (human) kinase inhibition; hit rate 0.53% among 97,000; inhibition, % at 10 µM; recombinant PLK1 kinase, TR-FRET peptide phosphorylation; P53350;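 active = inhibition of 50% or more in the single-concentration screen; inactive = inhibition below 50%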;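 note: 0% = DMSO max control and 100% = H-89 dihydrochloride min control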
PostGolgi yeast: growth inhibition of a yeast mutant, post-Golgi transport screen; inhibition, % at 10 µM; post-Golgi transport phenotypic cell assay; hit rate 0.9% among 98,000;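 note: yeast cells grown in 1536-well plates; yeast grown about 18 h at 30C before absorbance read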
Rev-RRE block: inhibitors of HIV-1 Rev-RRE RNA interaction; inhibition, % at 8 µM; hit rate 0.79% among 97,000; Rev peptide-RRE RNA binding, FRET; P05866; AID 704;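 active = inhibition above the screen-wide mean plus 3 SD, cut at about 35% in these data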;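 note: 0% = median DMSO wells and 100% = median Neomycin B control wells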
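Probe or stimulus: fluorescein-Rev peptide as binding partner; assay system: Cy5-tagged RRE RNA duplex with fluorescein-tagged Rev peptide; timing: 5 min compound–RNA preincubation, then 15 min with peptide, 25 °C; medium: HEPES pH 7.5 buffer with KCl, MgCl2, NaCl and EDTA; signal: fluorescein-to-Cy5 FRET, 480 nm excitation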
PostGolgi ctrl: yeast control strain growth, post-Golgi counter-screen | efflux-deficient yeast background strain, growth absorbance A615, 16 h | inhibition, % at 10 µM | hit rate 5% among 98,000
Starred values were filed as active, the others as inactive; . = no result given; [ ] = remark or other dose. Cut-off read from the data, not from the text of the source, unless noted: active = inhibition above about 30%; inactive = the rest.

SMILES	EphB4 ephrin blk	Plk1 PBD FP	PLK1 inh	PostGolgi yeast	Rev-RRE block	PostGolgi ctrl
Cc1cc(-n2c(C)cc(C(=O)CSc3ncnc4ccccc34)c2C)no1	7	18	0	0	8	40*
COc1ccc(/C=N/NC(=O)c2ccn[nH]2)cc1COc1ccc(Cl)cc1Cl	3	13	-10	0	4	62*
CCOC(=O)c1nnc(-c2ccccc2)nc1NCc1ccccc1	-4	-14	-10	15	5	35*
CCCSc1nnc(-c2c[nH]c3ccccc23)n1CC	-2	1	60*	-2	11	17
Cc1ccc(-c2nc(CS(=O)CC(=O)NC3CCC(C)CC3)c(C)o2)cc1 (centres undefined)	1	14	65*	-14	1	8
COc1cc(S(=O)(=O)N2CCN(c3ccccc3F)CC2)ccc1Cl	.	.	.	1	.	48*
O=C(Nc1ccc(N2CCN(Cc3ccccc3)CC2)cc1)c1ncn[nH]1	-3	1	5	-2	-5	31*
Cc1cc(=O)oc(C)c1C(=O)OCC(=O)c1ccc(Cl)cc1	16*	7	-7	3	4	0
Cc1cc(NC(=O)c2cc(-c3ccc(C)s3)nc3ccccc23)no1	0	-10	-12	-10	4	14
CC(C)C(c1nnnn1C1CCCCC1)N1CCN(c2ncccn2)CC1 (centres undefined)	1	-56	-3	51*	6	83*
CCOC(=O)N1CCC(NC(=O)CCc2c(C)nc3ncnn3c2C)CC1	-9	-5	0	-4	2	9
Cc1cccnc1Nc1nc(-c2ccc(O)c(O)c2)cs1	2	-2	47	-1	8	83*
CC(=O)Nc1ccc(S(=O)(=O)NCc2csc(C)n2)cc1	-1	-6	-7	.	12	.
CC(C)CNS(=O)(=O)c1ccc(CCC(=O)Nc2ccc3c(c2)OCCO3)cc1	-6	-28	-5	2	7	2
O=C1CC(c2ccccc2)CC(O)=C1C=NCc1ccc(Cl)cc1 (centres undefined)	-2	-3	-6	-16	7	20
CCOC(=O)C1=C(CSc2nc3ccccc3s2)NC(=O)NC1c1ccc(OC)cc1 (centres undefined)	0	-45	-17	0	4	42*
O=C(CCCOc1ccc(Cl)cc1Cl)Nc1cccnc1	2	-26	-1	69*	3	39*
Clc1ccc(-c2nc3cnccn3c2NC2CCCC2)cc1	8	4	11	22	11	31*
CCC(CC)C(=O)NCc1ccccc1Cl	.	.	.	3	.	-6
c1ccc(-c2noc(CSc3nnc(Cc4cccs4)n3-c3ccccc3)n2)cc1	-2	-11	-18	-3	7	11
Nc1nc2n(n1)C(c1c(F)cccc1Cl)CC(c1ccc(F)cc1)N2 (centres undefined)	-7	6	-10	-6	1	-4
CCC(C)(C)n1nnnc1C(c1ccncc1)N1CCN(c2cccc(OC)c2)CC1 (centres undefined)	-5	-23	0	13	1	12
CCN(CCCNC(=O)COc1cc(=O)n(CC)c2ccccc12)Cc1ccccc1	.	.	.	-8	.	38*
CC(C)CC(C(=O)Oc1ccc2c3c(c(=O)oc2c1)CCC3)N1C(=O)c2ccccc2C1=O (centres undefined)	-4	18	-5	-6	4	12
COc1ccc(N(CC(=O)NCc2cccnc2)S(=O)(=O)c2c(C)nn(C)c2C)cc1	0	0	-22	-4	7	37*
SMILES	EphB4 ephrin blk	Plk1 PBD FP	PLK1 inh	PostGolgi yeast	Rev-RRE block	PostGolgi ctrl
O=S(=O)(NC12CC3CC(CC(C3)C1)C2)c1ccc(F)cc1	-5	10	8	-5	4	31*
COc1ccc(S(=O)(=O)Nc2cc3c(C(C)=O)c(C)oc3c3ccccc23)cc1	6	-12	-2	4	13	65*
Cn1c(SCC(=O)N2CCOCC2)nc(O)cc1=O	3	15	-10	-3	9	-2
O=C(Nc1cc(N2CCOCC2)ncn1)NC1(C(F)(F)F)Oc2ccccc2O1	3	-6	-12	.	16	.
O=C(/C=C/c1c(Cl)cccc1Cl)n1cccn1	-2	0	-7	.	2	.
O=C(CN1C(=O)C2CC=CCC2C1=O)Nc1ccc(S(=O)(=O)NC2=NCCCCC2)cc1 (centres undefined)	-4	13	-11	-1	2	23
COC(=O)c1ccc2c(c1)C(C)(C)C(/C=C/c1ccccc1O)=[N+]2C	-52	8	-14	-2	79*[fluorescence artefact?]	6
N=c1ccn(Cc2ccccc2Cl)cc1	-5	-28	0	5	7	4
CC(C)CC(c1nnnn1C1CCCC1)N1CCN(c2ccccc2F)CC1 (centres undefined)	1	-14	-9	72*	5	87*
Cc1cc(NC(=O)c2ccc(S(=O)(=O)N3CCOCC3)cc2)nc2c1c(=O)oc1ccccc12	-5	-1	-8	31*	8	4
Cc1ncoc1C(=O)Nc1cccc(Cl)c1C	4	-7	15	-6	7	8
COc1ccc(S(=O)(=O)n2nc(-c3ccc(Cl)cc3)cc2N)cc1OC	-7	-6	-8	-1	14	31*
Cc1ccc(C)c(N2CCN(C(=O)c3cc4sccc4n3C)CC2)c1	5	5	-7	-2	6	36*
O=C(/C=C/c1ccc(Cl)cc1)c1cccnc1	7	-10	-2	39*	8	16
c1ccc(-c2nnc(CN3CCCc4ccccc43)o2)cc1	-8	19	-9	6	84*[fluorescence artefact?]	-1
CC(C)Cn1c(SCc2nc3ccccc3c(=O)[nH]2)nc2ccccc2c1=O	0	-4	-11	-14	5	1
C=COCCNC(=O)C1CC(=O)N(c2ccc(C)cc2)C1 (centres undefined)	1	10	-11	2	0	7
O=C(NCc1ccncc1)Nc1ccc(F)cc1	1	-10	-1	3	3	0
Cc1nc(NC(=O)COC(=O)CCS(=O)(=O)c2ccccc2Cl)c(Cl)cc1Cl	-5	2	-13	-5	6	-6
Cc1ccc(-n2cc3c(-c4cccc(Br)c4)nnc(C)c3n2)cc1	-3	-10	-10	99*	2	41*
CN1C(=O)OC(C)(CCc2ccccc2)C1(C)O (centres undefined)	3	-17	5	-3	3	3
C[N+]1(CCOc2ccc([N+](=O)[O-])cc2)CCOCC1	0	-5	-19	-1	3	10
Cc1c(NC(=O)CC(=O)Nc2c(C)n(C)n(-c3ccccc3)c2=O)c(=O)n(-c2ccccc2)n1C	-3	-10	-4	14	8	9
